High-throughput results deposited in PubChem by Broad Institute.
Compounds with a hit are over-represented: about 2.6% of the library has one in this group of screens.
Ecoli rRNA inh – selective bacterial rRNA inhibition in E. coli; E. coli WT GFP vs humanized-ribosome RFP mutants, fluorescence, 24 h; stronger effect = lower value; DMSO median 0, no signal -100; GFP signal change (wild-type ribosome), % (no concentration beside the values); 350,000 compounds, 1.6% hits; AID 720706;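 active means significant combined selectivity score with lowered wild-type GFP, culture density cut under 30%, mutant RFP and density less affected; inactive means any of these conditions unmet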
Env fusion inh – blocks HIV Env-driven cell-cell fusion; HeLa-JRFL Env/CEM21 cell fusion, luciferase; inhibition, % at 12.3 µM; 360,000 compounds, 1.1% hits; AID 651610;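 active means mean replicate inhibition score of at least 50 and every replicate individually at or above 50; inconclusive means only one of the two criteria met; inactive means mean below 50 and not all replicates reaching 50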;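 further: 0% = plate neutral controls and 100% = maraviroc near 300 nM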
miR122 inh – miR-122 inhibition in Huh7 cells | AID 602342 | Huh7 miR-122 Renilla luciferase sensor, 48 h; neutral wells = 0, positive control = 100 | 340,000 compounds, 0.3% hits | activation (reporter increase), % at 12.5 µM;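 active means mean replicate activation score at least 90 and every replicate individually at or above 90; inconclusive means only one of the two criteria met; inactive means neither criterion met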;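 further: higher luciferase means less miR-122 activity so hits act as miR-122 inhibitors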
FN deposition inh – fibronectin deposition inhibition; inhibition, % at 12.6 µM; AH1F fibroblasts, Alexa488-fibronectin deposition fluorescence, overnight; 350,000 compounds, 0.086% hits; AID 743247;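 active means mean inhibition across replicates of 30% or more, regardless of how many single replicates reach that level; inconclusive means mean under 30% yet at least half of replicates reach 30%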;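 further: positive control wells lacked labelled fibronectin entirely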
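Assay system: AH1F fibroblasts / Quantity: 10000 cells per well / Medium: DMEM plus 2% serum, read in PBS / Reagent: labelled fibronectin 24 nM / Dosing: single dose, pinned / Times: 1 h cell attachment, overnight exposure to compound and label / Signal: fluorescence, ex 485 nm, em 525 nm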
Vif inh – blocks HIV Vif function; HEK293T cells, Vif self-association by quenched fluorescence, imaging, 24 h; inhibition, % at 7.49 µM; 340,000 compounds, 0.35% hits; AID 602346; in the data active means inhibition above about 50%, passing the limit was not always enough; inconclusive means no clear call, values can overlap the other calls; inactive means below about 31%
S100A4 MyoIIA – S100A4-myosin IIA interaction inhibition. P26447. S100A4/TAMRA-MyoIIA peptide fluorescence polarization. inhibition, % at 10.7 µM. 360,000 compounds, 0.14% hits. AID 652163;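 active means mean inhibition of at least 70% across replicates, with every replicate also reaching that level; inconclusive means mean inhibition reaches 70% but some replicates fall short; inactive means mean inhibition below 70%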
Target sequence (P26447 whole entry, looked up): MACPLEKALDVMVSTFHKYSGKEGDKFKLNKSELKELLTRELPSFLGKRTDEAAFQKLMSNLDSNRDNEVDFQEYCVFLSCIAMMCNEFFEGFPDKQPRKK
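Test system: S100A4 monomer protein; Medium: HEPES pH 7.2 with CaCl2, KCl, NaCl, DTT, Triton; Probe or stimulus: TAMRA-labelled myosin IIA heavy-chain peptide probe, 5 nM; Doses: one dose per compound; Times: polarization read 5 min after assay mix addition, stable 5–60 min; Benchmarks: neutral control DMSO, positive control TFP.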
* hit, by the source's call; [ ] = remark or other dose.

For COc1ccc(NC(=O)C2CCN(c3nc(C)nc4c3CCC4)CC2)cc1 the results were Env fusion inh 54*, miR122 inh -8 and FN deposition inh -1.
For CCOC(=O)c1nc(C)sc1-c1ccnn1S(=O)(=O)c1ccc(C)cc1 the results were Ecoli rRNA inh -22*, Env fusion inh 5, miR122 inh 2, FN deposition inh 1, Vif inh -10 and S100A4 MyoIIA -5.
CCN(CC)c1c([N+](=O)[O-])c(=O)n(CC)c2ccccc12 was read as Ecoli rRNA inh -35*, Env fusion inh 13, miR122 inh -2, FN deposition inh -6, Vif inh -4 and S100A4 MyoIIA -1.
`CC(=O)CCSc1ncnc2sc(-c3ccccc3)cc12` gave Ecoli rRNA inh -23, Env fusion inh -239, miR122 inh 1, FN deposition inh -4, Vif inh -3 and S100A4 MyoIIA -2.
For CC(=O)Nc1ccc2c(c1)C(=O)N(C)C[C@@H](C)[C@H](CN(C)S(C)(=O)=O)O2 the results were Ecoli rRNA inh 0 and FN deposition inh 3.
O=C1[C@H]2[C@@H](c3ccc(F)cc3)N3C(=O)N(c4ccc(Br)cc4)C(=O)[C@@]3(Cc3ccc(Cl)cc3)[C@H]2C(=O)N1C1CCCCC1 was read as Ecoli rRNA inh 10, Env fusion inh 72*, miR122 inh 4, FN deposition inh -1, Vif inh -12 and S100A4 MyoIIA 1.
For Cc1ccc(C(=O)CSc2nnnn2Cc2ccccc2)cc1C the results were Ecoli rRNA inh -28*, Env fusion inh -7, miR122 inh -5, FN deposition inh 8, Vif inh -1 and S100A4 MyoIIA -4.
CCN(CC(=O)Nc1ccccc1OC)CC(=O)Nc1ccccc1-c1ccccc1 was read as Ecoli rRNA inh -32*, Env fusion inh 27, FN deposition inh 8, Vif inh -1 and S100A4 MyoIIA 0.
Screening CCOc1cccc2sc(N(CCCN(C)C)C(=O)c3ccc(S(=O)(=O)N(C)Cc4ccccc4)cc3)nc12 returned Ecoli rRNA inh -39*, Env fusion inh -44, FN deposition inh 16 and S100A4 MyoIIA -2.
Cc1ccc(C(=O)NCc2ccccn2)cc1S(=O)(=O)N1CCCCC1 was read as Ecoli rRNA inh 3, Env fusion inh 90*, miR122 inh -2, Vif inh -1 and S100A4 MyoIIA -4.
`CCCCC(O)(CCCC)C(=O)NN(C(=O)OCC)c1ccccc1` gave Env fusion inh -43, FN deposition inh -4 and Vif inh 6.
Cc1noc(C)c1S(=O)(=O)N(C)C[C@@H]1OCCCC[C@@H](C)Oc2ccc(NC(=O)C3CCCCC3)cc2C(=O)N([C@H](C)CO)C[C@@H]1C was read as Ecoli rRNA inh 4, Env fusion inh 23[16.7 µM], miR122 inh 13[16.7 µM] and S100A4 MyoIIA 1.
For Cc1cc(C)n(CCNC(=O)c2cc(COc3c(F)cccc3F)on2)n1 the results were Ecoli rRNA inh -15, Env fusion inh -12, miR122 inh -5, Vif inh 52* and S100A4 MyoIIA -2.
Cc1cc2ccccn2c1C(=O)Nc1cccc(Cl)c1 was read as Ecoli rRNA inh -33*, Env fusion inh -4, miR122 inh 2, FN deposition inh -2, Vif inh 0 and S100A4 MyoIIA -1.
`C[C@H](CO)N1C[C@H](C)[C@@H](CN(C)C(=O)C2CC2)Oc2cc(C#Cc3ccncc3)ccc2S1(=O)=O` gave Ecoli rRNA inh -3, Env fusion inh 25[16.7 µM], miR122 inh 27[16.7 µM] and S100A4 MyoIIA inconclusive.
Screening Nn1nnc2ccccc21 returned Ecoli rRNA inh 10, Env fusion inh 94*, miR122 inh -1, FN deposition inh 4, Vif inh -9 and S100A4 MyoIIA -3.
Screening CCn1c2ccccc2c2cc(/C=N/n3cn[nH]c3=S)ccc21 returned Env fusion inh -179, miR122 inh -27, FN deposition inh -8 and Vif inh 4.
Screening COc1ccc(S(=O)(=O)N(C)C[C@@H]2Oc3cc(C4=CCCC4)ccc3S(=O)(=O)N([C@@H](C)CO)C[C@H]2C)cc1 returned Ecoli rRNA inh -1, Env fusion inh 32[16.7 µM], miR122 inh -9[16.7 µM], FN deposition inh 2 and S100A4 MyoIIA -2.
